According to the RNAGym collection of RNA variant scans (doi:10.1126/science.aae0568):
Fewer inactive variants are shown than the library holds.

B1: tRNA (parent)
chain: GUUCCGUUGGCGUAAUGGUAACGCGUCUCCCUCCUAAGGAGAAGACUGCGGGUUCGAGUCCCGUACGGAACG

Variants of: B1
Assay: yeast fitness relative to wild type (ratio to wild type); higher = fitter; tRNA-Arg(CCU), competitive growth, 37 C, YPD
Summary of the method: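 Gene amplicons from the start population and from each of six end populations were read by 100-nucleotide paired-end sequencing. Those end populations came from pooled Saccharomyces cerevisiae strains carrying tRNA-Arg(CCU) gene variants at the native locus, competed in YPD at 37°C for 24 hours. Fitness relative to wild type was worked out from changes in genotype frequencies. Genotypes needed ≥ 100 starting reads, and estimates < 0.5 were set to 0.5.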

Variant | yeast fitness
G23C U28C C46G C62G | ≤ 0.5
G23C U28G G41A A42U U59A | ≤ 0.5
G23C U32A C66U | ≤ 0.5
G23C U47G | 0.626
G23C U53A | 0.55
G23C U54C | 0.502
G23U | 0.779
G23U A36C C46U G50C G67C | ≤ 0.5
G23U A69C | 0.695
G23U C49U C55A C66U | ≤ 0.5
G23U C60U A65G | ≤ 0.5
G23U G52A C55A U64A | ≤ 0.5
G23U U54G | ≤ 0.5
C24A A36C | 0.531
C24A A36C G41A U53C | ≤ 0.5
C24A A36G A37G | ≤ 0.5
C24A A36G A42G A43G G48A | ≤ 0.5
C24A A36G A43G | ≤ 0.5
C24A A36G C61U | ≤ 0.5
C24A A36U C55A | ≤ 0.5
C24A A37C G38A | 0.61
C24A A37G | 0.513
C24A A37U | 0.579
C24A A40U A43U C61G G68U | 0.597

Variant | yeast fitness
C24A A42G | 0.548
C24A A42G C49U U59G C62A A69G | ≤ 0.5
C24A A42G C61U C62G | 0.541
C24A A42G U47C U59C | ≤ 0.5
C24A A43C | 0.55
C24A A43G | 0.597
C24A A43G A70C | ≤ 0.5
C24A A43G G63U U64A | ≤ 0.5
C24A A43U A45C | ≤ 0.5
C24A A43U G50A G67A | ≤ 0.5
C24A A43U G51C G52C | ≤ 0.5
C24A A43U U59A C61U | ≤ 0.5
C24A A45G A65U | 0.552
C24A A45G C61G C62U | 0.543
C24A A45G C61U | ≤ 0.5
C24A A45G G50A | ≤ 0.5
C24A A65G | 0.654
C24A A65U | 0.549
C24A C27G C29A A70G | ≤ 0.5
C24A C27G C29G G52C C62U | 0.567
C24A C27G C61U | 0.575
C24A C27G U53C C55U | ≤ 0.5
C24A C27U A40U G44C A57U G67C | ≤ 0.5
C24A C29A A40U A43G C49G | ≤ 0.5

Variant | yeast fitness
C24A C29G U32G G38A U47A | ≤ 0.5
C24A C29U C61G | ≤ 0.5
C24A C29U G67U | 0.591
C24A C30U A45G | ≤ 0.5
C24A C30U A45G U54C A57U C62U | 0.548
C24A C30U A65G C66U | ≤ 0.5
C24A C30U C55U | ≤ 0.5
C24A C31A | 0.603
C24A C31G | 0.625
C24A C31G C60U | ≤ 0.5
C24A C31G C62A | 0.594
C24A C31U | 0.754
C24A C31U A45U A69U | ≤ 0.5
C24A C31U C46U | 0.785
C24A C33A | 0.587
C24A C33A A37U G50C C61U | ≤ 0.5
C24A C33A C34A C62A | ≤ 0.5
C24A C33A C46U C60G | ≤ 0.5
C24A C33A C49U A69U | ≤ 0.5
C24A C33A C49U U54G | 0.58
C24A C33A C49U U54G A70C | ≤ 0.5
C24A C33A C49U U54G G56A | ≤ 0.5
C24A C33G | 0.705
C24A C33G C34U G58C C62U | ≤ 0.5

Variant | yeast fitness
C24A C33U | 0.601
C24A C34A A37G A57G A65G | 0.544
C24A C34U A40C | ≤ 0.5
C24A C34U C49A A65U | ≤ 0.5
C24A C49U | 0.614
C24A C55A A65G | ≤ 0.5
C24A C55A C62U A65C | 0.529
C24A C60G | 0.51
C24A C61A G67A | ≤ 0.5
C24A C61U | 0.718
C24A C61U G67A | ≤ 0.5
C24A C62U A70C | ≤ 0.5
C24A C62U A70U | 0.543
C24A C66G | 0.548
C24A G25A U35A | ≤ 0.5
C24A G25C | 0.702
C24A G25C U47A | ≤ 0.5
C24A G39A C60A C66U | ≤ 0.5
C24A G39C G51A G63A | ≤ 0.5
C24A G41A G44A U53A C66U | ≤ 0.5
C24A G44A U54C G56C | ≤ 0.5
C24A G44C C49A C60U A69C | 0.599
C24A G48A U53G | ≤ 0.5
C24A G48A U53G G67C | ≤ 0.5

Variant | yeast fitness
C24A G48C | 0.621
C24A G48C A70U | ≤ 0.5
C24A G51A C60U G67A | ≤ 0.5
C24A G56A | 0.711
C24A G56C C61G | ≤ 0.5
C24A G67A | 0.709
C24A G67C | 0.74
C24A G67U | 0.669
C24A G68U | 0.654
C24A U26A | 0.57
C24A U26A C31A | 0.544
C24A U26A C31A C55A U64C | ≤ 0.5
C24A U26A C31A C62A | ≤ 0.5
C24A U26A C55A | ≤ 0.5
C24A U26C U54A C60U A69C | 0.819
C24A U26G A43C C60U C62G G63A C66G A69G | ≤ 0.5
C24A U26G A43C C62G G63A C66G A69G | 0.531
C24A U26G A43C U64C | ≤ 0.5
C24A U26G C61U | ≤ 0.5
C24A U28C | 0.568
C24A U28C C61A | ≤ 0.5
C24A U32A C55A G68C | ≤ 0.5
C24A U32A G50C | ≤ 0.5
C24A U32C G39C A70C | ≤ 0.5

Variant | yeast fitness
C24A U35G G52A U64A | 0.514
C24A U47G G58A C62A | ≤ 0.5
C24A U47G G68A | ≤ 0.5
C24A U54C | 0.634
C24A U59C | 0.553
C24G A36C | 0.531
C24G A36C A40C A42U | ≤ 0.5
C24G A36C A40G A45U | ≤ 0.5
C24G A36C A42U A43G | ≤ 0.5
C24G A36C A57C A69U A70C | ≤ 0.5
C24G A36C C49U A70C | ≤ 0.5
C24G A36C C55U | ≤ 0.5
C24G A36C U54G | ≤ 0.5
C24G A36G A45G | ≤ 0.5
C24G A36G A45G A65U | ≤ 0.5
C24G A36G A57C C61U | ≤ 0.5
C24G A36G C61A | ≤ 0.5
C24G A36G U53A | 0.555
C24G A36G U64C A65U | ≤ 0.5
C24G A36U | ≤ 0.5
C24G A36U A40G U64C | ≤ 0.5
C24G A37C A57U | ≤ 0.5
C24G A37G A43U C62G | 0.77
C24G A37G C55U | ≤ 0.5

Variant | yeast fitness
C24G A37G C61U | ≤ 0.5
C24G A37G G58A G67A | ≤ 0.5
C24G A37G G67C | 0.549
C24G A37U A42G | ≤ 0.5
C24G A37U C55U G67C | ≤ 0.5
C24G A37U U47A | ≤ 0.5
C24G A40C | 0.601
C24G A40C A45U | ≤ 0.5
C24G A40G | 0.647
C24G A40G A43G | ≤ 0.5
C24G A40G G50C | 0.599
C24G A42C C66U | ≤ 0.5
C24G A42G A43U U47A | 0.635
C24G A42U | 0.559
C24G A42U C49U | ≤ 0.5
C24G A43C C46G U53G C61U | ≤ 0.5
C24G A43G | 0.573
C24G A43G C49U C55G | 0.643
C24G A45C | 0.629
C24G A45G | 0.637
C24G A45U | 0.557
C24G A45U G67A | ≤ 0.5
C24G A65U | 0.742
